Bioassay records as filed in PubChem BioAssay.
This is a sample that favours compounds with a hit; in the whole collection about 1.1% have one here.
GSK3A inh: blocks human GSK-3 alpha kinase | ADP-Glo luminescence, 60 min | inhibition, % at 10 µM | actives 0.1% (n = 320,000) | AID 2650;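 active means more than half of replicates show inhibition above 20%; inconclusive means some but at most half of replicates above 20% inhibition; inactive means no replicate shows inhibition above 20%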;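 further: GST-tagged GSK-3 alpha with peptide substrate and 25 µM ATP; 0% = DMSO neutral wells and 100% = GW8510 positive control wells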
CDK5 inh: inhibitors of human CDK5/p35 kinase; Q00535+Q15078; Recombinant CDK5/p35, ADP-Glo luminescence, 60 min; inhibition, % at 10 µM; actives 0.01% (n = 330,000);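 active means highest replicate inhibition of at least 50% and at least 75% of replicates reaching 50%; inconclusive means only one of the two criteria met; inactive means both criteria failed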;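 further: plate controls were DMSO neutral control for no effect and GW8510 at 10 µM for full effect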
Target sequence (Q00535 whole entry, looked up): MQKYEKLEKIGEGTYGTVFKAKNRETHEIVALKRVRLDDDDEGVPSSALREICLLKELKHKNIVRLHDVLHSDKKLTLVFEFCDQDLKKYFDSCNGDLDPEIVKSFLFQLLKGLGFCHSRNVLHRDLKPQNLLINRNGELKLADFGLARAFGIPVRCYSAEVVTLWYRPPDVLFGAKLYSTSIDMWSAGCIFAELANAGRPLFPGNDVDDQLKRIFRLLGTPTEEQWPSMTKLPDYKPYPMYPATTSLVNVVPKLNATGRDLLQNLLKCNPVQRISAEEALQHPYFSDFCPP
Target sequence (Q15078 whole entry, looked up): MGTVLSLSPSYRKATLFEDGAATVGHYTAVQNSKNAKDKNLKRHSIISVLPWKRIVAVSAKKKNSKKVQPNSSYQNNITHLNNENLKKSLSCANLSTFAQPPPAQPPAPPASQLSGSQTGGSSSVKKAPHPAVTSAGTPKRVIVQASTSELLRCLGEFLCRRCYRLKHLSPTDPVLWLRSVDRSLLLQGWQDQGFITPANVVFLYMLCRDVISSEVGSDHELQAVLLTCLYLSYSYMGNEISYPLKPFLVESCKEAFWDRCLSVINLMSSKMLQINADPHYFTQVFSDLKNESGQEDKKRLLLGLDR
GSK3B inh: human GSK3beta kinase inhibition; GST-GSK3beta kinase, ADP-Glo luminescence, 60 min; active compounds read low; P49841; actives 0.038% (n = 300,000); activity score (negative = inhibition), % at 10 µM; AID 2097;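 active means more than half of replicate wells score below -50%, meaning over 50% inhibition versus plate controls; inconclusive means some replicates but at most half score below -50%; inactive means no replicate scores below -50%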;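 further: 0% = median DMSO wells and -100% = median GW8510 positive control wells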
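Test system: GST-tagged human GSK3beta kinase, cell-free; evaluation: activity score scaled between in-plate DMSO and GW8510 controls; measured by: ADP-Glo luminescence; incubation: 60 min reaction, RT; benchmarks: DMSO and 20 µM GW8510; reagent: peptide substrate plus 25 µM ATP (final); medium: Tris/MgCl2 kinase buffer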
SR-BI DiI-HDL act: enhances SR-BI lipid uptake from DiI-HDL; CHO ldlA[mSR-BI] cells, DiI-HDL uptake fluorescence, 3 h; 100 = double the neutral-control signal; activation, % at 12.5 µM; actives 0.096% (n = 320,000); AID 504775;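 active means mean replicate activation of at least 60% and every replicate at or above 60%; inconclusive means mean or all-replicate condition met, but not both; inactive means mean below 60% and not all replicates reaching 60%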;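 further: 0% = median plate neutral-control signal and 100% = twice that signal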
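system = CHO ldlA[mSR-BI] cells, LDL receptor-null, SR-BI overexpressing | medium = Ham's F12 with 0.5% BSA, HEPES 25 mM, pH 7.4 | probe or stimulus = DiI-HDL 10 µg/mL | compound dosing = single-point compound dose | incubation = compound exposure 3 h, 37 °C | technique = DiI fluorescence, bottom read | read-out = cell-associated DiI fluorescence as measure of HDL uptake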
SR-BI HDL uptake: inhibitors of mouse SR-BI mediated HDL lipid uptake | ldlA[mSR-BI] CHO cells, DiI-HDL uptake fluorescence, 3 h | inhibition, % at 12.5 µM | actives 0.96% (n = 320,000);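 active means mean replicate inhibition of at least 70% and a set share of replicates each scoring 70 or more; inconclusive means meets just one of the two criteria; inactive means fails both criteria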;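 further: 0% = median of neutral control wells and 100% = median of positive control wells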
* hit, by the source's call.

How did Cc1cccc(COc2ccccc2C(=O)OCC(=O)N(C)c2c(N)n(Cc3ccccc3)c(=O)[nH]c2=O)c1 do in these assays?
GSK3A inh: 3; CDK5 inh: 0; GSK3B inh: 2; SR-BI DiI-HDL act: -87; SR-BI HDL uptake: 87*

How did CCc1cc2c(=O)n(CCCOC)c(SCC(=O)Nc3oc(C)c4c(C)n[nH]c(=O)c34)nc2s1 do in these assays?
GSK3A inh: 1; CDK5 inh: 0; GSK3B inh: 4; SR-BI DiI-HDL act: -12; SR-BI HDL uptake: 12

How did CC(=O)c1cc(C(=O)N2CCCC(C(=O)c3ccc(Cl)cc3)C2)cs1 (configuration not stated) do in these assays?
GSK3A inh: 0; CDK5 inh: 1; GSK3B inh: 1; SR-BI DiI-HDL act: 0; SR-BI HDL uptake: 0

Results for COc1ccc(C(=O)N/C(=C\c2cccs2)C(=O)N2CCN(C)CC2)cc1OC ?
GSK3A inh: 0; CDK5 inh: 2; GSK3B inh: 0; SR-BI DiI-HDL act: -14; SR-BI HDL uptake: 14

How did COc1ccc(-c2nc(-c3cccc(C)c3)no2)cc1OC do in these assays?
GSK3A inh: -1; CDK5 inh: 1; GSK3B inh: 0; SR-BI DiI-HDL act: -12; SR-BI HDL uptake: 12

Results for Cc1cc(C)c2nc(NNC(=O)c3cc(-c4cccs4)nc4ccccc34)sc2c1 ?
GSK3A inh: 2; CDK5 inh: -1; GSK3B inh: 2; SR-BI DiI-HDL act: -35; SR-BI HDL uptake: 35

What do the screens show for `CCN(CC(=O)NC1CC1)S(=O)(=O)c1ccc(OC)cc1`?
GSK3A inh: 1; CDK5 inh: -3; GSK3B inh: 2; SR-BI DiI-HDL act: 0; SR-BI HDL uptake: 0

How did CC(C)CN(C(=O)c1ccc2c(c1)OCCO2)c1c(N)n(Cc2ccccc2)c(=O)[nH]c1=O do in these assays?
GSK3A inh: -2; CDK5 inh: -2; GSK3B inh: -5; SR-BI DiI-HDL act: 15; SR-BI HDL uptake: -15

What do the screens show for `CCCCCCC(=O)Nc1nc(C)c(-c2csc(Nc3cc(OC)ccc3OC)n2)s1`?
GSK3A inh: -3; CDK5 inh: -1; GSK3B inh: 2; SR-BI DiI-HDL act: -106; SR-BI HDL uptake: 106*

How did Cc1cccc(C(=O)Nc2cc(NC(=O)c3cccs3)ccc2C)c1 do in these assays?
GSK3A inh: 0; CDK5 inh: -2; SR-BI DiI-HDL act: -74; SR-BI HDL uptake: 74*

How did O=C1NC2=C(C(=O)CCC2)C(c2cccc([N+](=O)[O-])c2)N1 (configuration not stated) do in these assays?
CDK5 inh: 1; GSK3B inh: -1; SR-BI DiI-HDL act: -5; SR-BI HDL uptake: 5

How did Nc1nc(NC(=O)c2ccccc2)nn1-c1ccccc1 do in these assays?
GSK3A inh: -1; CDK5 inh: 0; GSK3B inh: 1; SR-BI DiI-HDL act: 5; SR-BI HDL uptake: -5

How did Nc1nc(NCC2CCCO2)nc(NCC2CCCO2)c1[N+](=O)[O-] (configuration not stated) do in these assays?
GSK3A inh: 52*; CDK5 inh: -2; GSK3B inh: 0; SR-BI DiI-HDL act: 2; SR-BI HDL uptake: -2

What do the screens show for `Cc1cc(NC(=O)COC(=O)c2cc([N+](=O)[O-])ccc2N2CCOCC2)ccc1Br`?
GSK3A inh: 3; CDK5 inh: 1; GSK3B inh: 0; SR-BI DiI-HDL act: -71; SR-BI HDL uptake: 71*

How did COc1ccc(Cl)cc1NC(=O)CN(C)CC(=O)Nc1ccccc1N1CCOCC1 do in these assays?
GSK3A inh: 0; CDK5 inh: -4; GSK3B inh: 0; SR-BI DiI-HDL act: -78; SR-BI HDL uptake: 78*

What do the screens show for `CCOC(=O)c1ccc(N=C2C(=S)N(c3ccc(C(=O)OCC)cc3)C(=N)N2/N=C/c2ccccc2)cc1`?
GSK3A inh: 5; CDK5 inh: -1; GSK3B inh: 3; SR-BI DiI-HDL act: -76; SR-BI HDL uptake: 76*

How did COc1ccc(-c2nnn(CC(=O)N(C3CCCC3)C(C)C(=O)NC3CCCC3)n2)cc1OC (configuration not stated) do in these assays?
GSK3A inh: -1; CDK5 inh: 1; GSK3B inh: -2; SR-BI DiI-HDL act: -52; SR-BI HDL uptake: 52

Results for CCn1c(C)cc(O)c(C(=O)Nc2cccc(Cl)c2)c1=O ?
GSK3A inh: -1; CDK5 inh: 2; GSK3B inh: 0; SR-BI HDL uptake: 5

What do the screens show for `Nc1nc(NCC2CCCO2)nc(Nc2ccccc2)c1[N+](=O)[O-]` (configuration not stated)?
GSK3A inh: 10; CDK5 inh: 0; GSK3B inh: 2; SR-BI DiI-HDL act: -14; SR-BI HDL uptake: 14

How did CCOC(=O)c1ccc(-c2c(C)cc3oc(=O)cc(-c4ccccc4)c3c2C)cc1 do in these assays?
CDK5 inh: 0; SR-BI DiI-HDL act: -73; SR-BI HDL uptake: 73*

Results for CC1=Nc2ccccc2/C1=C\c1sc(Nc2ccc(C)cc2)nc1O ?
GSK3A inh: 5; CDK5 inh: 0; GSK3B inh: -1; SR-BI DiI-HDL act: -75; SR-BI HDL uptake: 75*

Results for O=[N+]([O-])c1ccccc1/C=C/C=N/Nc1ccc(S(=O)(=O)Nc2ccc(Cl)cc2)cc1[N+](=O)[O-] ?
GSK3A inh: -3; CDK5 inh: 1; GSK3B inh: 0; SR-BI DiI-HDL act: -100; SR-BI HDL uptake: 100*

What do the screens show for `CCc1c(C(=O)N/N=C/c2sccc2C)nnn1-c1nonc1N`?
GSK3A inh: 0; CDK5 inh: 0; GSK3B inh: 4; SR-BI DiI-HDL act: -77; SR-BI HDL uptake: 77*

What do the screens show for `CCc1c(C(=O)N/N=C/c2ccc(OCc3ccc(F)cc3)c(OC)c2)nnn1-c1nonc1N`?
GSK3A inh: -1; CDK5 inh: 2; GSK3B inh: 0; SR-BI DiI-HDL act: -76; SR-BI HDL uptake: 76*

How did CCOCCCN(C(=O)Cn1nnc(-c2ccc(OC)c(OC)c2)n1)C(C(=O)NCC1CCCO1)c1ccc(F)cc1 (configuration not stated) do in these assays?
GSK3A inh: 0; CDK5 inh: -1; GSK3B inh: -1; SR-BI DiI-HDL act: -16; SR-BI HDL uptake: 16

How did CC(Sc1nc(-c2ccccc2)cc(C(F)(F)F)n1)C(=O)N1CCOCC1 (configuration not stated) do in these assays?
GSK3A inh: -3; CDK5 inh: 1; GSK3B inh: 0; SR-BI DiI-HDL act: -93; SR-BI HDL uptake: 93*

Results for O=C(CSc1nnc(COc2ccc(Cl)cc2)o1)N1c2ccccc2CCc2ccccc21 ?
GSK3A inh: 0; CDK5 inh: -1; GSK3B inh: -25; SR-BI DiI-HDL act: -75; SR-BI HDL uptake: 75*

Results for COc1ccc(/C=N/NC(=O)C(=O)Nc2ccccn2)cc1OC ?
GSK3A inh: -1; CDK5 inh: 0; GSK3B inh: 0; SR-BI DiI-HDL act: -3; SR-BI HDL uptake: 3

How did CCc1c(C(=O)Nc2cc(C)cc(C)c2)[nH]c(C)c1C(C)=O do in these assays?
GSK3A inh: 0; CDK5 inh: -1; GSK3B inh: -2; SR-BI DiI-HDL act: -77; SR-BI HDL uptake: 77*

How did CC12CCC(=O)C=C1CCC1C2C(=O)CC2(C)C1CC[C@]2(O)C(=O)CO (some centres not stated) do in these assays?
GSK3A inh: -2; CDK5 inh: 2; GSK3B inh: 0; SR-BI DiI-HDL act: -1; SR-BI HDL uptake: 1

How did O=C(CNC(=O)N1CC(=O)Nc2ccccc21)NCc1ccccc1Cl do in these assays?
GSK3A inh: 1; GSK3B inh: -1; SR-BI DiI-HDL act: -2; SR-BI HDL uptake: 2
